Test results as given in ChEMBL document CHEMBL4393718, “Synthesis, biological evaluation and computational study of novel isoniazid containing 4H-Pyrimido[2,1-b]benzothiazoles derivatives” (2019).
In brackets after ≈: the same amount, converted by molar mass.

Assays:
Assay type in all cases: functional
Klebsiella aerogenes [1] = assay: Antimicrobial activity against Enterobacter aerogenes MTCC 8558 incubated for 24 hrs by well diffusion method
How it was run: (§1)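 Well diffusion assay on nutrient agar plates. The read-out is the mean inhibition zone diameter in mm.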

Klebsiella aerogenes [2] = assay: Activity index, ratio of IZ for test compound to IZ for streptomycin for antimicrobial activity against Enterobacter aerogenes MTCC 8558 incubated for 24 hrs by well diffusion method
How it was run: (§2)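 Well diffusion on nutrient agar plates. The activity index is the mean inhibition zone of the derivative divided by the inhibition zone of the standard antibiotic.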

Escherichia coli [3] = assay: Antimicrobial activity against Escherichia coli MTCC 1610 incubated for 24 hrs by well diffusion method; how it was run: as §1
Escherichia coli [4] = assay: Activity index, ratio of IZ for test compound to IZ for streptomycin for antimicrobial activity against Escherichia coli MTCC 1610 incubated for 24 hrs by well diffusion method; how it was run: as §2
Micrococcus luteus [5] = assay: Antimicrobial activity against Micrococcus luteus MTCC 11948 incubated for 24 hrs by well diffusion method; how it was run: as §1
Micrococcus luteus [6] = assay: Activity index, ratio of IZ for test compound to IZ for streptomycin for antimicrobial activity against Micrococcus luteus MTCC 11948 incubated for 24 hrs by well diffusion method; how it was run: as §2
Bacillus cereus [7] = assay: Antimicrobial activity against Bacillus cereus MTCC 8558 incubated for 24 hrs by well diffusion method; how it was run: as §1
Bacillus cereus [8] = assay: Activity index, ratio of IZ for test compound to IZ for streptomycin for antimicrobial activity against Bacillus cereus MTCC 8558 incubated for 24 hrs by well diffusion method; how it was run: as §2
[9] = tested on: Mycobacterium tuberculosis; assay: Antitubercular activity against Mycobacterium tuberculosis H37Rv assessed as viable colony forming unit at 1000 ug/ml incubated for 42 days by Lowensteine-Jensen method (reference value: 123 CFU)
[10] = tested on: Mycobacterium tuberculosis; assay: Antitubercular activity against Mycobacterium tuberculosis H37Rv assessed as reduction in viable colony forming unit at 1000 ug/ml incubated for 42 days by Lowensteine-Jensen method relative to control
How it was run: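 H37Rv cultured on Lowenstein-Jensen medium with compound or untreated control; colony forming units counted on the L-J medium. Percent inhibition = (Cc − Ct)/Cc × 100, where c is control and t is test.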

[11] = tested on: Mycobacterium tuberculosis; assay: Antitubercular activity against Mycobacterium tuberculosis H37Rv incubated for 42 days by Lowensteine-Jensen method

## CCOc1ccc2c(c1)SC1=NC(C)=C(C(=O)NNC(=O)c3ccncc3)C(c3ccccn3)N12 (stereo unspecified)
Klebsiella aerogenes [1]
  inhibition zone (IZ): 25 mm
Klebsiella aerogenes [2]
  Activity_index: 1.042
Escherichia coli [3]
  inhibition zone (IZ): 13 mm
Escherichia coli [4]
  Activity_index: 0.542
Micrococcus luteus [5]
  inhibition zone (IZ): 23 mm
Micrococcus luteus [6]
  Activity_index: 0.958
Bacillus cereus [7]
  inhibition zone (IZ): 18 mm
Bacillus cereus [8]
  Activity_index: 0.75
[9]
  Activity: 45 CFU
[10]
  inhibition at 1000 µg/mL: 63.4%
[11]
  MIC: 62.5 µg/mL (≈ 128 µM)

## CC1=C(C(=O)NNC(=O)c2ccncc2)C(c2ccccn2)N2C(=N1)Sc1cc(C)ccc12 (stereo unspecified)
Klebsiella aerogenes [1]
  inhibition zone (IZ): 15 mm
Klebsiella aerogenes [2]
  Activity_index: 0.625
Escherichia coli [3]
  inhibition zone (IZ): 21 mm
Escherichia coli [4]
  Activity_index: 0.875
Micrococcus luteus [5]
  inhibition zone (IZ): 19 mm
Micrococcus luteus [6]
  Activity_index: 0.792
Bacillus cereus [7]
  inhibition zone (IZ): 19 mm
Bacillus cereus [8]
  Activity_index: 0.792
[9]
  Activity: 56 CFU
[10]
  inhibition at 1000 µg/mL: 54.5%
[11]
  MIC: 500 µg/mL (≈ 1100 µM)

## CC1=C(C(=O)NNC(=O)c2ccncc2)C(c2ccccn2)N2C(=N1)Sc1cccc(C)c12 (stereo unspecified)
Klebsiella aerogenes [1]
  inhibition zone (IZ): 23 mm
Klebsiella aerogenes [2]
  Activity_index: 0.958
Escherichia coli [3]
  inhibition zone (IZ): 17 mm
Escherichia coli [4]
  Activity_index: 0.708
Micrococcus luteus [5]
  inhibition zone (IZ): 23 mm
Micrococcus luteus [6]
  Activity_index: 0.958
Bacillus cereus [7]
  inhibition zone (IZ): 23 mm
Bacillus cereus [8]
  Activity_index: 0.958
[9]
  Activity: 65 CFU
[10]
  inhibition at 1000 µg/mL: 47.1%
[11]
  MIC: 1000 µg/mL (≈ 2190 µM)

## CC1=C(C(=O)NNC(=O)c2ccncc2)C(c2ccccn2)N2C(=N1)Sc1cc(C)c(C)cc12 (stereo unspecified)
Klebsiella aerogenes [1]
  inhibition zone (IZ): 19 mm
Klebsiella aerogenes [2]
  Activity_index: 0.792
Escherichia coli [3]
  inhibition zone (IZ): 15 mm
Escherichia coli [4]
  Activity_index: 0.625
Micrococcus luteus [5]
  inhibition zone (IZ): 19 mm
Micrococcus luteus [6]
  Activity_index: 0.792
Bacillus cereus [7]
  inhibition zone (IZ): 19 mm
Bacillus cereus [8]
  Activity_index: 0.792
[9]
  Activity: 22 CFU
[10]
  inhibition at 1000 µg/mL: 82.1%
[11]
  MIC: 12.5 µg/mL (≈ 26.6 µM)

## CC1=C(C(=O)NNC(=O)c2ccncc2)C(c2ccccn2)N2C(=N1)Sc1cc([N+](=O)[O-])ccc12 (stereo unspecified)
Klebsiella aerogenes [1]
  inhibition zone (IZ): 17 mm
Klebsiella aerogenes [2]
  Activity_index: 0.708
Escherichia coli [3]
  inhibition zone (IZ): 16 mm
Escherichia coli [4]
  Activity_index: 0.667
Micrococcus luteus [5]
  inhibition zone (IZ): 14 mm
Micrococcus luteus [6]
  Activity_index: 0.583
Bacillus cereus [7]
  inhibition zone (IZ): 24 mm
Bacillus cereus [8]
  Activity_index: 1
[9]
  Activity: 53 CFU
[10]
  inhibition at 1000 µg/mL: 56.9%
[11]
  MIC: 250 µg/mL (≈ 513 µM)

## CC1=C(C(=O)NNC(=O)c2ccncc2)C(c2ccccn2)N2C(=N1)Sc1cc(Cl)ccc12 (stereo unspecified)
Klebsiella aerogenes [1]
  inhibition zone (IZ): 16 mm
Klebsiella aerogenes [2]
  Activity_index: 0.667
Escherichia coli [3]
  inhibition zone (IZ): 18 mm
Escherichia coli [4]
  Activity_index: 0.75
Micrococcus luteus [5]
  inhibition zone (IZ): 16 mm
Micrococcus luteus [6]
  Activity_index: 0.667
Bacillus cereus [7]
  inhibition zone (IZ): 17 mm
Bacillus cereus [8]
  Activity_index: 0.708
[9]
  Activity: 35 CFU
[10]
  inhibition at 1000 µg/mL: 71.5%
[11]
  MIC: 125 µg/mL (≈ 262 µM)

## CC1=C(C(=O)NNC(=O)c2ccncc2)C(c2ccccn2)N2C(=N1)Sc1cc(Br)ccc12 (stereo unspecified)
Klebsiella aerogenes [1]
  inhibition zone (IZ): 20 mm
Klebsiella aerogenes [2]
  Activity_index: 0.833
Escherichia coli [3]
  inhibition zone (IZ): 19 mm
Escherichia coli [4]
  Activity_index: 0.792
Micrococcus luteus [5]
  inhibition zone (IZ): 15 mm
Micrococcus luteus [6]
  Activity_index: 0.625
Bacillus cereus [7]
  inhibition zone (IZ): 18 mm
Bacillus cereus [8]
  Activity_index: 0.75
[9]
  Activity: 33 CFU
[10]
  inhibition at 1000 µg/mL: 73.2%
[11]
  MIC: 62.5 µg/mL (≈ 120 µM)

## COc1cccc2c1N1C(=NC(C)=C(C(=O)NNC(=O)c3ccncc3)C1c1ccccn1)S2 (stereo unspecified)
Klebsiella aerogenes [1]
  inhibition zone (IZ): 23 mm
Klebsiella aerogenes [2]
  Activity_index: 0.958
Escherichia coli [3]
  inhibition zone (IZ): 17 mm
Escherichia coli [4]
  Activity_index: 0.708
Micrococcus luteus [5]
  inhibition zone (IZ): 17 mm
Micrococcus luteus [6]
  Activity_index: 0.708
Bacillus cereus [7]
  inhibition zone (IZ): 26 mm
Bacillus cereus [8]
  Activity_index: 1.083
[9]
  Activity: 61 CFU
[10]
  inhibition at 1000 µg/mL: 50.4%
[11]
  MIC: 125 µg/mL (≈ 265 µM)

## CC1=C(C(=O)NNC(=O)c2ccncc2)C(c2ccccn2)N2C(=N1)Sc1cc(OC(F)(F)F)ccc12 (stereo unspecified)
Klebsiella aerogenes [1]
  inhibition zone (IZ): 22 mm
Klebsiella aerogenes [2]
  Activity_index: 0.917
Escherichia coli [3]
  inhibition zone (IZ): 19 mm
Escherichia coli [4]
  Activity_index: 0.792
Micrococcus luteus [5]
  inhibition zone (IZ): 18 mm
Micrococcus luteus [6]
  Activity_index: 0.75
Bacillus cereus [7]
  inhibition zone (IZ): 19 mm
Bacillus cereus [8]
  Activity_index: 0.792
[9]
  Activity: 25 CFU
[10]
  inhibition at 1000 µg/mL: 79.7%
[11]
  MIC: 6.25 µg/mL (≈ 11.9 µM)

## CC1=C(C(=O)NNC(=O)c2ccncc2)C(c2ccccn2)N2C(=N1)Sc1cccc(Cl)c12 (stereo unspecified)
Klebsiella aerogenes [1]
  inhibition zone (IZ): 18 mm
Klebsiella aerogenes [2]
  Activity_index: 0.75
Escherichia coli [3]
  inhibition zone (IZ): 22 mm
Escherichia coli [4]
  Activity_index: 0.917
Micrococcus luteus [5]
  inhibition zone (IZ): 17 mm
Micrococcus luteus [6]
  Activity_index: 0.708
Bacillus cereus [7]
  inhibition zone (IZ): 16 mm
Bacillus cereus [8]
  Activity_index: 0.667
[9]
  Activity: 23 CFU
[10]
  inhibition at 1000 µg/mL: 81.3%
[11]
  MIC: 50 µg/mL (≈ 105 µM)

## CC1=C(C(=O)NNC(=O)c2ccncc2)C(c2ccccn2)N2C(=N1)Sc1ccccc12 (stereo unspecified)
Klebsiella aerogenes [1]
  inhibition zone (IZ): 19 mm
Klebsiella aerogenes [2]
  Activity_index: 0.792
Escherichia coli [3]
  inhibition zone (IZ): 13 mm
Escherichia coli [4]
  Activity_index: 0.542
Micrococcus luteus [5]
  inhibition zone (IZ): 20 mm
Micrococcus luteus [6]
  Activity_index: 0.833
Bacillus cereus [7]
  inhibition zone (IZ): 22 mm
Bacillus cereus [8]
  Activity_index: 0.917
[9]
  Activity: 37 CFU
[10]
  inhibition at 1000 µg/mL: 69.9%
[11]
  MIC: 125 µg/mL (≈ 282 µM)

## CC1=C(C(=O)NNC(=O)c2ccncc2)C(c2ccccn2)N2C(=N1)Sc1cc(F)ccc12 (stereo unspecified)
Klebsiella aerogenes [1]
  inhibition zone (IZ): 19 mm
Klebsiella aerogenes [2]
  Activity_index: 0.792
Escherichia coli [3]
  inhibition zone (IZ): 24 mm
Escherichia coli [4]
  Activity_index: 1
Micrococcus luteus [5]
  inhibition zone (IZ): 19 mm
Micrococcus luteus [6]
  Activity_index: 0.792
Bacillus cereus [7]
  inhibition zone (IZ): 12 mm
Bacillus cereus [8]
  Activity_index: 0.5
[9]
  Activity: 24 CFU
[10]
  inhibition at 1000 µg/mL: 80.5%
[11]
  MIC: 25 µg/mL (≈ 54.3 µM)

## COc1ccc2c(c1)SC1=NC(C)=C(C(=O)NNC(=O)c3ccncc3)C(c3ccccn3)N12 (stereo unspecified)
Klebsiella aerogenes [1]
  inhibition zone (IZ): 22 mm
Klebsiella aerogenes [2]
  Activity_index: 0.917
Escherichia coli [3]
  inhibition zone (IZ): 15 mm
Escherichia coli [4]
  Activity_index: 0.625
Micrococcus luteus [5]
  inhibition zone (IZ): 22 mm
Micrococcus luteus [6]
  Activity_index: 0.917
Bacillus cereus [7]
  inhibition zone (IZ): 15 mm
Bacillus cereus [8]
  Activity_index: 0.625
[9]
  Activity: 62 CFU
[10]
  inhibition at 1000 µg/mL: 49.6%
[11]
  MIC: 500 µg/mL (≈ 1060 µM)

## CC1=C(C(=O)NNC(=O)c2ccncc2)C(c2ccccn2)N2C(=N1)Sc1cc(O)ccc12 (stereo unspecified)
Klebsiella aerogenes [1]
  inhibition zone (IZ): 20 mm
Klebsiella aerogenes [2]
  Activity_index: 0.833
Escherichia coli [3]
  inhibition zone (IZ): 24 mm
Escherichia coli [4]
  Activity_index: 1
Micrococcus luteus [5]
  inhibition zone (IZ): 16 mm
Micrococcus luteus [6]
  Activity_index: 0.667
Bacillus cereus [7]
  inhibition zone (IZ): 24 mm
Bacillus cereus [8]
  Activity_index: 1
[9]
  Activity: 39 CFU
[10]
  inhibition at 1000 µg/mL: 68.3%
[11]
  MIC: 100 µg/mL (≈ 218 µM)

## NNC(=O)c1ccncc1 [ISONIAZID]
[9]
  Activity: 1 CFU
[10]
  inhibition at 1000 µg/mL: 99.2%
[11]
  MIC: 0.2 µg/mL (≈ 1.46 µM)

## CN[C@@H]1[C@H](O[C@H]2[C@H](O[C@H]3[C@H](O)[C@@H](O)[C@H](N=C(N)N)[C@@H](O)[C@@H]3N=C(N)N)O[C@@H](C)[C@]2(O)C=O)O[C@@H](CO)[C@H](O)[C@H]1O [STREPTOMYCIN]
Klebsiella aerogenes [1]
  inhibition zone (IZ): 24 mm
Escherichia coli [3]
  inhibition zone (IZ): 24 mm
Micrococcus luteus [5]
  inhibition zone (IZ): 24 mm
Bacillus cereus [7]
  inhibition zone (IZ): 24 mm
